Compounds with a hit are over-represented: about 3% of the library has one in this group of screens.
PKD1 kinase inh – inhibitors of human PKD1 kinase. Q15139. PKD1 kinase fluorescence polarization assay. inhibition, % (concentration not given with the values). hit rate 0.056% among 200,000. AID 797; in the data active means inhibition above about 50%
Target sequence (Q15139 whole entry, looked up): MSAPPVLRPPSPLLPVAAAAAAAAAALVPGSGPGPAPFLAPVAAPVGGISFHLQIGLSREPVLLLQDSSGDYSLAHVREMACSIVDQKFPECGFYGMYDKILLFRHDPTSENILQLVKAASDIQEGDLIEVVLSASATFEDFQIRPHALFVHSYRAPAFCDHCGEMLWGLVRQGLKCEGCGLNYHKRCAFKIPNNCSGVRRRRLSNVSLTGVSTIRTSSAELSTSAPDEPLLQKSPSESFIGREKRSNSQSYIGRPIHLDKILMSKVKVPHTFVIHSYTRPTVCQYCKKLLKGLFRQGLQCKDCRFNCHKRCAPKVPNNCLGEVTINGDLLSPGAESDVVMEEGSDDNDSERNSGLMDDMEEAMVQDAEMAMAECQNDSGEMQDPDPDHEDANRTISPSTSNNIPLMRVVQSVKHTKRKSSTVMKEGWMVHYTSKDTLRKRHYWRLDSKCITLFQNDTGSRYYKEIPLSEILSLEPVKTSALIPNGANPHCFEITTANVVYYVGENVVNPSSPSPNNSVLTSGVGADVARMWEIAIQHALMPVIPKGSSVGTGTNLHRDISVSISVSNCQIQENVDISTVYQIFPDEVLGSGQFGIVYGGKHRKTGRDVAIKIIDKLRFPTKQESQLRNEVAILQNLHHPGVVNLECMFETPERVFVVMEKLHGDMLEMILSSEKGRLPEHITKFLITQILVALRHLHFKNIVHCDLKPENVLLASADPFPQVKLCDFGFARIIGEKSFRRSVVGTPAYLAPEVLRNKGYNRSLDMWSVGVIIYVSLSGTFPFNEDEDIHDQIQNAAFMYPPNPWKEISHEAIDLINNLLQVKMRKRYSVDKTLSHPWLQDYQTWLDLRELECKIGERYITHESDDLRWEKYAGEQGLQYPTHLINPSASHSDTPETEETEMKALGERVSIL
Rad51 HR inh – blocks human Rad51 in homologous recombination; hit rate 0.085% among 200,000; hRad51 DNA strand exchange, fluorescence dequenching; inhibition, % at 10 µM; AID 1385;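 active means inhibition above 40% at the single screening dose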
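Test system: preformed human Rad51 ssDNA filaments. Compound dosing: single dose, 10 µM final compound. Incubation: filaments 15 min 37 °C, then compound 30 min. Technique: FRET fluorescence dequenching, excitation 485 nm, emission 520 nm. Read-out basis: percent inhibition from fluorescence, normalised to plate control and blank means. Benchmarks: plate controls and plate blanks.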
Cl transport mod – modulates chloride dependent transport by human KCC2; KCC2 cells, thallium flux FluoZin-2 fluorescence; hit rate 2.2% among 190,000; B-score of Tl+ flux slope (higher = more flux/activation; lower = inhibition) at 10 µM;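 active means thallium flux slope and its plate-corrected score both differing from the plate sample mean at a set confidence after two filtering rounds, in either direction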;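 further: slope of fluorescence scaled to starting intensity during 10 to 20 s after thallium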
ROMK primary – modulators of human ROMK potassium channel. P48048. Tet-inducible ROMK, thallium flux fluorescence; actives lie on both sides. B-score at 10 µM. hit rate 2% among 130,000. AID 1918;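 active means signal ratio slope over the read window, or its plate-corrected B-score, at least 3 SD from the plate mean, either direction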;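 further: B-score of the F/F0 ratio slope over 7 to 12 s after thallium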
ROMK retest – human ROMK channel modulation, retest confirmation | shares compounds with ROMK primary | ROMK thallium flux, fluorescence ratio; hits give low values | normalized thallium flux (F/F0 slope) at 10 µM | hit rate 54% among 3,000 | AID 1917;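 active means Flux at 10 µM at least 3 SD below or above vehicle control mean in one or both replicates; inconclusive means no clear call, values can overlap the other calls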
Large screens that a line does not name were inactive (follow-up assays come after a bar, where shown).

COCCNC(=O)C(c1ccncc1)N(Cc1ccccc1)C(=O)Cn1nnc2ccccc21 (stereo not given)	none
CCN(CC)S(=O)(=O)c1ccc(C)c(NC(=O)Cn2cnc3cc([N+](=O)[O-])ccc3c2=O)c1	ROMK primary 2.91 | ROMK retest inconclusive
COc1ccccc1OCCOCCOc1ccccc1Cl	ROMK primary -2.8 | ROMK retest inactive
Cc1cccc(Nc2nnc(SC/C(O)=C(\C#N)c3nc4ccccc4[nH]3)s2)c1	none
Cc1onc(-c2ccccc2Cl)c1C(=O)Nc1ccccc1	none (no result: ROMK primary)
COc1ccc(C2=C(SC)CC2=NC(C)(C)C)cc1	ROMK primary -4.7 | ROMK retest 0.046
CN(CCCC(=O)Nc1ccncc1)S(=O)(=O)c1ccc(Cl)cc1	ROMK primary -3.4 | ROMK retest 0.065
COC(=O)C1=C(N)OC2=C(C(=O)CC(C)(C)C2)C1c1ccccc1OCC#N (stereo not given)	none
CCOC(=O)C1=C(C)NC(=S)NC1/C=C/c1ccccc1 (stereo not given)	none (no result: ROMK primary)
O=C(O)c1ccc(N/N=C/C2=C(N3CCOCC3)C(=C\c3ccccc3)/CC2)cc1	none (no result: PKD1 kinase inh, ROMK primary) | ROMK retest 0.0451
Oc1ccc2cc(Br)ccc2c1CN1CCCC1	none | ROMK retest 0.0638
COc1ccc(Cn2nnnc2C(c2cc3cc(C)ccc3[nH]c2=O)N2CCN(C)CC2)cc1 (stereo not given)	none (no result: Rad51 HR inh) | ROMK retest inactive
C=CCn1c(C)cc(C2=NNC(=NCc3ccccc3)SC2)c1C	none
CCc1cccc(NC(=O)NC(=O)Cn2nnc(C(=O)OC)c2C(=O)OC)c1	none
CCCCOc1ccc(CC(=O)NO)cc1	none (no result: ROMK primary) | ROMK retest inactive
CC1(C)Cc2c(c(-c3ccco3)[nH]c(=O)c2C#N)CS1	ROMK primary -3.72 | ROMK retest inactive
Cc1ccc(-c2nc3cnccn3c2Nc2c(C)cccc2C)o1	none (no result: ROMK primary)
CCCCC(CC)CNC(=O)C(=O)c1ccccc1NC(C)=O (stereo not given)	none
O=C1N/C(=C/c2ccc(N3CCOCC3)o2)C(=O)N1c1ccccc1	ROMK primary -3.45 | ROMK retest 0.0486
CNC(=O)CCCc1nc(-c2ccccc2Cl)no1	ROMK primary 3.1 (no result: Cl transport mod) | ROMK retest inactive
CCCCCCc1nc2ccccc2c(=O)n1NC(=O)c1c(O)c2cccc3c2n(c1=O)CC3	none (no result: Rad51 HR inh)
Cc1cc(=O)c2cc(Br)ccc2[nH]1	none (no result: Cl transport mod)
CC(=O)c1ccc(NC(=O)Cn2c3ccccc3c3nc(=O)cc(C)n32)cc1	none (no result: PKD1 kinase inh, Rad51 HR inh, ROMK primary) | ROMK retest inactive
Cc1ccc(N2NC(=O)/C(=C\c3cc4c(cc3[N+](=O)[O-])OCO4)C2=O)cc1C	ROMK primary -4.9 | ROMK retest 0.048
Oc1c(Br)cc(Br)cc1C=NCc1ccccc1	ROMK primary 3.9 | ROMK retest inconclusive
N#C/C(=C/c1ccc(N2CCOCC2)o1)c1ccc(Cl)cc1	none (no result: Rad51 HR inh, ROMK primary) | ROMK retest 0.0514
CCN(CC)CCn1c(=S)[nH]c2ccccc2c1=O	none (no result: ROMK primary)
Cc1ccc(NC(=O)CCn2c(=O)oc3ccccc32)cc1	none (no result: Cl transport mod)
Cc1ccc(OCCCN2CCCC2)c(C)c1	none
C(#Cc1ccccc1)C[N+]1(CC#Cc2cccc3ccccc23)CCCC1	ROMK primary -4.51 | ROMK retest 0.0493
COc1ccc(OC)c(-c2cc(C(=O)N3CCCc4ccccc43)no2)c1	none (no result: Cl transport mod)
O=C(Nc1nc(-c2cccs2)c(C(=O)C(F)(F)F)s1)c1ccccc1	ROMK primary -6.53 (no result: Rad51 HR inh) | ROMK retest 0.054
CCn1c(CNc2cccc(Cl)c2)nnc1SCC(=O)OC1CCCCC1	none (no result: Rad51 HR inh, ROMK primary) | ROMK retest 0.0621
N#Cc1c(NCCN)nc(-c2ccccc2)c2c1CCCC2	ROMK primary -4.04 (no result: Rad51 HR inh, Cl transport mod) | ROMK retest 0.05
COc1ccccc1Oc1ccc(S(=O)(=O)N2CCCC2)cc1	none (no result: Rad51 HR inh, ROMK primary)
COc1ccc(S(=O)(=O)N2CCCCC2)cc1C(C)C	none (no result: ROMK primary) | ROMK retest 0.0529
O=P(OC1CCCCC1)(OC1CCCCC1)C(Nc1ccccc1)c1cccnc1 (stereo not given)	none (no result: PKD1 kinase inh, Rad51 HR inh, ROMK primary) | ROMK retest inconclusive
COc1ccc(-n2c(C)nc3cc(C(=O)NCc4ccc5c(c4)OCO5)ccc32)cc1	ROMK primary 4.25 | ROMK retest inactive
CC(C)COc1ccc(C(=O)OC2CC(C)(C)OCC2CN(C)C)cc1 (stereo not given)	ROMK primary -3.7 (no result: Cl transport mod) | ROMK retest 0.0553
O=C(c1nnsc1S(=O)(=O)c1ccc(Cl)cc1)N1CCOCC1	none
CCOc1ccc(OCCOCCOc2ccccc2Cl)cc1	none (no result: Rad51 HR inh)
CC1(C)CC(=O)C([N+](=O)[O-])=C(NCCCC(=O)O)C1	none (no result: Rad51 HR inh)
CCOC(=O)N1CCN(C(=O)C2CCCN(S(=O)(=O)c3cccnc3)C2)CC1 (stereo not given)	none (no result: Cl transport mod, ROMK primary) | ROMK retest inactive
COc1cc(C2C3=C(Nc4ncnn42)c2ccccc2CC3)cc(OC)c1OC (stereo not given)	ROMK primary 3.91 (no result: Cl transport mod) | ROMK retest inactive
COCCNC(=O)Cn1cc(S(=O)(=O)N2CCN(c3ccccc3F)CC2)c2ccccc2c1=O	ROMK primary -2.3 | ROMK retest inactive
O=S1(=O)CCC(NC(=S)SCCOc2ccccc2)C1 (stereo not given)	ROMK primary -5 | ROMK retest 0.068
CCOc1cc(CNc2ccc3c(c2)OCCO3)cc(Br)c1OC	ROMK primary 4.9 | ROMK retest inactive
Fc1ccc(Cn2nnnc2C(c2cccs2)N2CCN(C3CCCCC3)CC2)cc1 (stereo not given)	none (no result: Rad51 HR inh)
C=CCn1c(SCc2c(C)noc2C)nc2cc(C(=O)O)ccc2c1=O	ROMK primary 5.97 | ROMK retest inconclusive
Cn1c(SCC(=O)Nc2ccccc2)nnc1-c1ccc2nonc2c1	none (no result: PKD1 kinase inh)
O=C1NN(c2ccccc2)C(=O)/C1=C/c1ccc(Sc2cccc3ccccc23)o1	ROMK primary -3.89 (no result: Rad51 HR inh) | ROMK retest 0.0673
O=C(O)c1cc2c(s1)-c1ccccc1OC2	none (no result: ROMK primary) | ROMK retest inconclusive
COC(=O)C1=C(C)NC(C)=C(C(=O)OC)C1C(=O)OC(C)C(=O)c1ccccc1 (stereo not given)	none
CC(=O)Oc1ccc(-c2cccc(C(=O)N(C)c3ccc(O)cc3)c2)cc1	none
O=C(CN1CCN(Cc2ccc(Cl)cc2)CC1)N/N=C/c1c[nH]c2ccccc12	none
CCOc1ccc(NC(=O)NC(=O)N(C)S(=O)(=O)c2ccc(C)cc2)cc1	ROMK primary -2 | ROMK retest inactive
Cc1ccc(S(=O)(=O)Nc2cccc(-c3ccc4nnc(C)n4n3)c2)s1	none
O=C(C[n+]1cccc(CNC(=O)c2ccc(OC(F)F)cc2)c1)Nc1cccc(C(F)(F)F)c1	ROMK primary -3.1 | ROMK retest 0.053
COc1ccc(OC)c(-c2cc(C(=O)Nc3ccc(F)cc3F)no2)c1	none
C/C(=N\NC(=O)c1ccccc1)c1cc2cc([N+](=O)[O-])ccc2oc1=O	ROMK primary -2.9 | ROMK retest 0.055
Cc1cccc(CNc2ccc(C(CC(N)=O)NC(=O)c3cccc(Br)c3)cc2[N+](=O)[O-])c1 (stereo not given)	none (no result: PKD1 kinase inh, ROMK primary)
Cc1ncc(CC(=O)n2cc(C(=O)c3cc(F)ccc3O)cn2)s1	none (no result: ROMK primary)
Cc1ccc(O)c(C(=O)c2cnn(C(=O)Cc3csc(C)n3)c2)c1	ROMK primary -6.7 | ROMK retest inactive
O=C(Cn1ncc2c3ccccc3n(Cc3ccc(F)cc3)c2c1=O)N1CCN(c2ncccn2)CC1	ROMK primary -2.9 | ROMK retest 0.067
C=CCn1c(SCc2c(C)noc2C)nc2ccccc2c1=O	none
